From PubChem
MPTP inh – permeability transition pore inhibition; isolated mouse mitochondria, Ca2+ swelling absorbance, 30 min; inhibition, % at 10 µM; actives 1.4% (n = 360,000); AID 602449;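 active means inhibition of 50% or more, scaled per plate between neutral and stimulator controls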;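 further: 0% = DMSO wells given calcium and 100% = 1 mM EGTA wells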
NR2E3 ag-1 – agonists of human nuclear receptor NR2E3; AID 2300; actives 0.12% (n = 320,000); inhibition of corepressor binding, % at 4.78 µM; Q9Y5X4; GST-NR2E3/biotin-RetCOR TR-FRET, 1536-well;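 active means percent inhibition above the cutoff of mean plus 3 SD of all tested compounds, set per screening campaign, cut at about 20% in these data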;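 further: 0% = DMSO wells and 100% = biotin wells as full block of FRET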
Target sequence (Q9Y5X4 whole entry, looked up): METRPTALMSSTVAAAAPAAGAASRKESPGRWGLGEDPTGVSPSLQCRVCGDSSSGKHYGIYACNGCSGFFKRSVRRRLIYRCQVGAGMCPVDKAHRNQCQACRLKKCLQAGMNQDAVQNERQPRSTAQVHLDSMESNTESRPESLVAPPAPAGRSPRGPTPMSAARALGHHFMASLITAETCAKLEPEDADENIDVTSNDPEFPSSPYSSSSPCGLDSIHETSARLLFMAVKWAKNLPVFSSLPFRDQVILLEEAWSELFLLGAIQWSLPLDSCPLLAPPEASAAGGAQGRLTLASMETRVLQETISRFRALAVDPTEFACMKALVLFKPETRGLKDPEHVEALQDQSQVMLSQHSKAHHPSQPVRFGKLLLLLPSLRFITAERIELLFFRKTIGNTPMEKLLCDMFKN
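Test system – NR2E3–RetCOR corepressor complex · Quantity – NR2E3 fusion 1.35 nM · Buffer or medium – Tris pH 7.5 · Incubation – Compound–protein incubation for 5 h at 4 °C · Technique – TR-FRET, Eu(K)-anti-GST donor, streptavidin-D2 acceptor, ex 340, em 617/671 nm · Evaluation – percent inhibition of 671/617 nm emission ratio versus biotin and DMSO controls · Plate – 1536-well format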
697 NFkB inh – inhibitors of the PMA/ionomycin-induced NF-kB reporter in 697 B cells; 697 B-cell NF-kB luciferase reporter, 16 h; inhibition, % at 4 µM; actives 0.33% (n = 330,000); AID 435022; in the data active means inhibition above about 35%
Jurkat NFkB inh – inhibitors of the PMA/ionomycin-induced NF-kB reporter in Jurkat cells | actives 0.53% (n = 330,000) | inhibition, % at 4 µM | PMA/ionomycin-induced NF-kB luciferase reporter, luminescence; in the data active means inhibition above about 50%
aDG glyco up – increases alpha dystroglycan glycosylation; Pro5-aDG cells, alpha-DG glycosylation AlphaScreen (IIH6); 0% Pro5, 100% B10-LARGE cell signal; activation, % at 10 µM; actives 0.22% (n = 360,000);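 active means activation of at least 8% versus controls, or a plate z-score of at least 8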;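 further: Pro5 are CHO cells carrying HIG-tagged alpha-DG that lacks glycosylation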
NR2E3 ag-2 – agonists of human NR2E3 nuclear receptor. CHO-S Gal4-NCOR/VP16-NR2E3 two-hybrid, luciferase. Q9Y5X4. inhibition of corepressor binding, % at 3.98 µM. actives 0.35% (n = 360,000);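 active means inhibition above the mean of all tested compounds plus 3 SD, cut at about 70% in these data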;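 further: 0% = DMSO with NR2E3 transfected cells and 100% = cells lacking NR2E3 construct; higher means lower luciferase signal from less NR2E3 corepressor binding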
697 NFkB conf – inhibitors of the PMA/ionomycin-induced NF-kB reporter in 697 B cells, retest. 697 B-cell NF-kB luciferase, 16 h. shares compounds with 697 NFkB inh. inhibition, % at 4 µM. AID 449746. actives 35% (n = 2,000); in the data active means inhibition mostly above about 28%, no sharp cut-off; inactive means mostly below about 22%
Starred values were filed as active, the others as inactive; i = inactive; / = no result shown. Hits are enriched below; roughly 2.4% of the tested compounds scored in any of these assays.

SMILES | MPTP inh | NR2E3 ag-1 | 697 NFkB inh | Jurkat NFkB inh | aDG glyco up | NR2E3 ag-2 | 697 NFkB conf
CN(C)C(=O)CCc1ccc2c3c([nH]c2c1)[C@]1(CCc2ccccc2)[C@@H](C(=O)N2CCCCC2)C[C@H](CC(=O)NCc2ccco2)C(=O)N1CC3 | -2 | / | 39* | / | 0 | -13 | 24
Cc1nc2ncccn2c1-c1csc(Nc2cccc(C(=O)O)c2)n1 | 0 | -4 | 9 | -4 | 0 | -19 | /
COc1ccc(/C=C/C(=O)c2ccc([N+](=O)[O-])o2)cc1OC | / | 12 | -17 | 26 | / | / | /
O=C(Nc1ccc2ccccc2n1)c1ccc(Cl)cc1 | 0 | 1 | -187 | -125 | 0 | -154 | /
Cc1ccc(C(=O)Nc2cccc(C(=O)NCc3ccccc3)c2)o1 | -1 | 4 | 36* | -3 | 0 | 0 | 1
O=C(NC1CC1)c1ccc2sc([C@H]3C[C@H](O)[C@@H](CO)O3)nc2c1 | 1 | / | / | / | 0 | -19 | /
Cc1ccc(C)c(N(CC(=O)NCc2ccccc2)C(=O)c2csnn2)c1 | -1 | -1 | 4 | -11 | 0 | -5 | /
COc1ccc(C(=O)c2sc(Nc3cccc(OC)c3)c(C(=O)Nc3cccc(C)c3C)c2N)cc1 | 11 | 0 | 3 | -1 | 1 | 0 | /
Cc1ccc(SCC(=O)Nc2ccc(N3CCN(C)CC3)c(F)c2)c(C)c1 | 1 | -3 | -12 | -22 | 7 | -21 | /
O=C(NCC1CCCO1)Nc1ccc(Cl)cc1 (stereo not given) | 2 | 2 | -16 | -36 | 1 | -51 | /
CCN(CC)CCN1C(=O)/C(=C\c2ccc(Cl)c([N+](=O)[O-])c2)SC1=Nc1ccc(OC)cc1 | 1 | 2 | -70 | -72 | -1 | -4 | /
Cc1cc(C)n2nc(SCC(=O)N3CCN(c4ccccc4)CC3)nc2n1 | 0 | / | -8 | -6 | 0 | -34 | /
COc1ccc(Cl)cc1C(=O)Nc1nc(C)cc(C)n1 | -1 | -1 | -7 | 7 | 0 | -5 | /
COc1ccc2nc(Sc3c([N+](=O)[O-])nc(C)n3Cc3ccccc3)[nH]c2c1 | / | -2 | 39* | -9 | / | / | 47*
Cc1cc(C)cc(NC(=O)/C(C#N)=C/c2cn(CC(=O)NCc3ccco3)c3ccccc23)c1 | 3 | -2 | 41* | 2 | 0 | -9 | -9
CN(C)CC(C(=O)c1ccccc1)c1ccccc1 (stereo not given) | 4 | 1 | -253 | 38 | -1 | 20 | -24
O=C1N/C(=C\c2nc3ccccc3s2)c2ccccc21 | / | -1 | -322 | -107 | / | / | -453
S=C(Nc1ccc2c(c1)OCCO2)Nc1ccccc1Cl | -1 | / | -92 | -38 | 0 | -2 | /
CC(C)CN(C(=O)CCC(=O)OCC(=O)N(C)c1ccccc1)c1c(N)n(CC(C)C)c(=O)[nH]c1=O | 1 | -2 | 6 | 5 | 0 | 5 | /
O=C(CN1C(=O)c2ccccc2S1(=O)=O)c1ccc(Cl)cc1Cl | 0 | 0 | 74* | -14 | 0 | 12 | 74*
O=C(CN1C(=O)NC2(CCOc3ccccc32)C1=O)c1ccc(F)c(F)c1 (stereo not given) | 0 | -3 | 21 | -4 | 0 | -13 | /
Cc1nc(C)c(-c2csc(Nc3ccccn3)n2)s1 | 0 | -2 | -381 | -131 | 0 | -157 | -359
Cc1ccccc1NC(=O)/C(C#N)=C\c1cc(C)n(-c2ccc(C(=O)O)cc2)c1C | 2 | -1 | 40* | 5 | 0 | -20 | 3
CC(=O)c1cccc(NC(=S)N2CCC(Cc3ccccc3)CC2)c1 | -1 | 1 | -13 | -6 | 0 | -5 | /
COc1ccc(/C=N\NC(=O)c2sccc2C)cc1Cn1nc(C)cc1C | 1 | -2 | 39* | 3 | 0 | -59 | 44*
SMILES | MPTP inh | NR2E3 ag-1 | 697 NFkB inh | Jurkat NFkB inh | aDG glyco up | NR2E3 ag-2 | 697 NFkB conf
Nc1nn(-c2ccccc2)c(N)c1N=Nc1ccccc1F | -10 | 1 | -444 | -30 | 0 | -210 | -254
CC1CCC(NC(=O)CSc2nncn2C)CC1 (stereo not given) | 0 | / | 3 | 0 | 0 | -9 | /
O=C(Nc1ccc2ccccc2n1)c1ccccc1Cl | -1 | 0 | -287 | -107 | 0 | -106 | -255
COc1cccc(NC(=O)c2c(F)cccc2F)c1 | -1 | 3 | 39* | 42 | 0 | -58 | 27
Cc1sc2ncn(CC(=O)Nc3c(F)cccc3F)c(=O)c2c1S(=O)(=O)N1CCC(C)CC1 | 1 | 1 | 0 | 2 | 0 | 3 | /
CC(=O)c1c(-c2ccccc2)c2cc(Cl)ccc2[nH]c1=O | -2 | 4 | 36* | -1 | 0 | 3 | -6
C(=C\c1ccccc1)/CSc1nnc(-c2ccncc2)n1Cc1ccco1 | 0 | 7 | 5 | 2 | 0 | -9 | /
CC1Cc2ccccc2N1S(=O)(=O)c1cnc(Cl)c(Br)c1 (stereo not given) | 0 | 0 | 40* | 14 | 0 | 10 | 35*
N=c1c2c(n(Cc3ccc(Cl)cc3)c3c1CCC3)CCC2 | -3 | 1 | 105* | 34 | 0 | -22 | 25
CC(OC(=O)c1ccc(Cl)nc1)C(=O)NC1(C#N)CCCCC1 (stereo not given) | -1 | 0 | -8 | -1 | 0 | 3 | /
O=C(NCc1ccco1)Nc1ccc(Br)cc1 | 0 | 0 | -25 | 6 | 0 | -17 | /
Cc1cc(NC(=O)CCCN2C(=O)/C(=C/c3ccccc3Cl)SC2=S)no1 | 2 | 3 | 60* | 18 | 1 | 18 | 68*
Cc1cc(C(=O)N/N=C/c2c(C)nn(-c3ccccc3)c2C)n[nH]1 | 0 | -2 | -1 | 7 | 0 | -3 | /
CCOC(=O)C1=C(N)n2c(s/c(=C\c3cccnc3)c2=O)=C(C(=O)OC)C1c1cccnc1 (stereo not given) | 1 | 2 | 37* | 10 | 0 | -26 | 6
Cc1c([N+](=O)[O-])c(C(=O)NC2CCCCC2)nn1C | -2 | 5 | 6 | 0 | 0 | -30 | /
CN1C(=O)C(C)(C)c2cc(S(=O)(=O)N3CCCC(C(=O)NCc4ccc(Cl)cc4)C3)ccc21 (stereo not given) | -1 | -2 | 3 | 1 | 0 | -33 | /
CCOCCCn1c(C)nc2c(c1=O)c1nc3ccccc3nc1n2-c1ccc2c(c1)OCCO2 | / | 4 | 13 | 3 | / | / | /
CCC(=O)Nc1c(-c2ccc3ccccc3c2)nc2ccccn12 | 0 | 2 | -9 | -17 | 0 | -39 | /
CC(C)C(=O)Nc1cccc(-c2nc3ccccc3o2)c1 | 0 | 1 | -16 | -9 | 0 | -108 | /
O=C(Nc1ccc(N2CCCC2)cc1)c1ccccc1F | 0 | 4 | -99 | -60 | 0 | -125 | /
